Assay outcomes: PubChem BioAssay, Johns Hopkins Ion Channel Center
KCNQ1 act: potentiators or activators of KCNQ1 channel, primary screen, cell-based, thallium flux, high-throughput; Potassium voltage-gated channel subfamily KQT member 1 (Homo sapiens), P51787; CHO-K1 KCNQ1, thallium flux FluxOR fluorescence; active compounds read high; B-score at 10 µM; 310,000 compounds, 0.35% hits; AID 2648, 2010;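 active means fluorescence ratio B-score, a plate-corrected score, at least three library SD, with initial intensity B-score within 5 SD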
Target sequence (P51787 whole entry, looked up): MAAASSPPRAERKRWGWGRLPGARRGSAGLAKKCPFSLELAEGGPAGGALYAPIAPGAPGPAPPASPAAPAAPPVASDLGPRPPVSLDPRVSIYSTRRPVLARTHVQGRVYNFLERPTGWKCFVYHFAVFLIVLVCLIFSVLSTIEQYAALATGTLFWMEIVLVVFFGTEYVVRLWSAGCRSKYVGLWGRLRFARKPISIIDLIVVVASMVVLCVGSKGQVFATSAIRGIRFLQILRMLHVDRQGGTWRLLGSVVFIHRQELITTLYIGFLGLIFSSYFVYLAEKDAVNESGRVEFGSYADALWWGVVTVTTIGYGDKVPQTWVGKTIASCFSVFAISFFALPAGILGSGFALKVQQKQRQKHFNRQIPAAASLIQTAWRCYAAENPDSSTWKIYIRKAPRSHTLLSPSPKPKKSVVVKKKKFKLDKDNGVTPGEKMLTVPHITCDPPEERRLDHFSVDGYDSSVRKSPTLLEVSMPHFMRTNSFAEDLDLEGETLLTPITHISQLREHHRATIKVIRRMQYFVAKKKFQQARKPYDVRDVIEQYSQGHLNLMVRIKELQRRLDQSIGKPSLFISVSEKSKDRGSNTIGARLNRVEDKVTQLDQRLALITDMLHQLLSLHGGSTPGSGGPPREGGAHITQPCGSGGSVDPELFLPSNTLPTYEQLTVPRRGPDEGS
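assay system = CHO-K1 cells stably expressing KCNQ1 | medium = assay buffer, equal DMSO in all wells | timing = 37 °C overnight plating, 90-min dark dye load, 20-min compound pretreatment | measured by = kinetic FluxOR thallium fluorescence, 10-s 1-Hz baseline, 110-s post-stimulus read | measure = fluorescence change relative to baseline, converted to B score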
hERG protect: hERG rescue from dofetilide block, primary screen, cell-based, CHO-hERG, FluxOR thallium flux, dofetilide IC70. Voltage-gated inwardly rectifying potassium channel KCNH2 (Homo sapiens), Q12809. AID 1511, 2009. dofetilide IC70 present. 310,000 compounds, 0.51% hits. activation (rescue from dofetilide block), less the hit threshold, % at 10 µM;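 active means activation above the mean of controls blocked by dofetilide plus 5 SD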;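 further: thallium influx through hERG after potassium depolarization seen as dye fluorescence rise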
KCNQ1 block: inhibitors of human KCNQ1 channel, primary screen, cell-based, thallium flux, high-throughput; Potassium voltage-gated channel subfamily KQT member 1 (Homo sapiens), P51787; CHO-K1 KCNQ1, FluxOR thallium flux fluorescence; active compounds read high; B-score at 10 µM; 310,000 compounds, 1.3% hits;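 active means compounds whose thallium flux B-score, printed positive for inhibition, exceeds three library SD while starting fluorescence stays within three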;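 further: channel opened by potassium depolarization with thallium stimulus after 20 min compound exposure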
KCNK3 block: human KCNK3 channel inhibitors, primary screen, CHO cells, FluxOR thallium flux, B-score. Potassium channel subfamily K member 3 (Homo sapiens), O14649. 340,000 compounds, 0.84% hits. B-score at 10 µM. FluxOR fluorescence; active compounds read low;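 active means B-score under library mean minus 4 SD, starting fluorescence ratio at most library mean plus 5 SD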;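 further: more negative B-score means stronger inhibition of thallium flux through KCNK3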
KCNK9 inh: KCNK9 potassium channel inhibitors, primary screen, HEK293 cells, thallium flux. Potassium channel subfamily K member 9 (Homo sapiens), Q9NPC2. FluxOR thallium flux fluorescence; active compounds read low. B-score at 10 µM. 310,000 compounds, 1.2% hits;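 active means ratio B-score over 3 SD below the library mean, with starting fluorescence within 5 SD of its mean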;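 further: negative B-score means less thallium flux so channel inhibition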
KCNQ1 inh valid: KCNQ1 potassium channel inhibitors, confirmation, cell-based, Tl flux, duplicate; KCNQ1 cell line, FluxOR thallium flux fluorescence; 1,600 compounds, 93% hits; AID 588353, 2011; inhibition, % at 10 µM; shares compounds with KCNQ1 block;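 active means primary screen active, with duplicate mean exceeding buffer control mean plus 3 SD of buffer wells, cut at about 28% in these data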;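 further: 0% = buffer control ratio and 100% = XE991 inhibitor control ratio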
CHO KCNQ1 ctr: thallium flux effects in parental CHO cells, counter-screen for KCNQ1 inhibitor project, cell-based, Tl flux. shares compounds with KCNQ1 block. parental CHO-K1, FluxOR thallium flux fluorescence ratio; active compounds read low; zero means no signal rise above baseline. fluorescence ratio (Tl flux) at 10 µM. 1,600 compounds, 21% hits;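 active means mean of duplicate thallium-flux fluorescence ratios in parental host cells more than 5 SD below the buffer control mean, cut at about 0.38 in these data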;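 further: ratio is peak minus minimum fluorescence divided by baseline fluorescence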
KCNQ1 APC inh: KCNQ1 channel inhibitors, confirmation, orthogonal assay, cell-based, automated electrophysiology. 490 compounds, 20% hits. KCNQ1-CHO cells, automated patch clamp current. calls only at 10 µM. shares compounds with KCNQ1 block. AID 624120, 2012;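 active means KCNQ1 current drop exceeding 3 SD of negative control wells, seen in both duplicate runs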;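 further: steady state current during a 2 s step from -80 to +40 mV; negative values mean current inhibition and positive values mean potentiation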
KCNQ2 spec: KCNQ2 channel inhibition, selectivity assay for KCNQ1 inhibitor project, cell-based; KCNQ2 cells, FluxOR thallium flux fluorescence; shares compounds with KCNQ1 block; inhibition, % at 10 µM; 1,600 compounds, 71% hits; AID 651746, 2012;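 active means mean percent inhibition of the KCNQ2 thallium signal more than 5 SD above the buffer-only control wells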;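 further: KCNQ2 expressed in CHO cells; 0% = buffer control wells and 100% = XE-991 inhibitor control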
KCNQ1-KCNE1 inh: KCNQ1/KCNE1 channel inhibition, selectivity assay for KCNQ1 inhibitor project, CHO-K1 cells, thallium flux, FluxOR. shares compounds with KCNQ1 block. FluxOR thallium flux fluorescence. inhibition, % at 10 µM. 1,600 compounds, 77% hits;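 active means mean percent inhibition of duplicate wells above the buffer-only control mean plus 3 SD of those controls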;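 further: 0% = buffer only wells and 100% = XE-991 inhibitor control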
* = called active by the depositor; i = inactive; x = not tested or not shown; + = active, no number. Shown are actives, neighbours in structure and some others; about 3.1% of the full set was active somewhere.

SMILES	KCNQ1 act	hERG protect	KCNQ1 block	KCNK3 block	KCNK9 inh	KCNQ1 inh valid	CHO KCNQ1 ctr	KCNQ2 spec	KCNQ1-KCNE1 inh	others
O=C1C2C3C=CC(C3)C2C(=O)N1c1ccc(Cc2ccncc2)cc1 (centres undefined)	i	-4.1	i	i	i	x	x	x	x
CCc1nccn1CCC(=O)NC1CCCc2c1cnn2-c1ccc(F)cc1F (centres undefined)	i	-7.4	i	i	i	x	x	x	x
CCCCN(c1nc2ccccc2nc1Cl)S(=O)(=O)c1ccc(C)cc1	i	-24.4	11*	i	i	107.0*	0.356*	118.0%*	144.5%*
CCCN1CCC(=NNc2ccc(C(=O)O)cc2)CC1	i	-4.8	i	i	i	x	x	x	x
O=C(Nc1nc2ccc(F)cc2s1)C1CCN(S(=O)(=O)c2cc([N+](=O)[O-])ccc2Cl)CC1	i	-19.5	15*	i	i	158.5*	0.373*	118.3%*	197.5%*
CC(=O)Nc1ccc2nc3c(=O)n(C)c(=O)n(C)c3nc2c1	i	-13.9	8*	i	i	54.5*	0.404	i	i
Cc1sc2nc(CSc3ccccc3)nc(N3CCC(C(N)=O)CC3)c2c1C	i	-7.7	i	i	i	x	x	x	x
CCOc1ncccc1C(=O)Nc1cc(S(=O)(=O)N(CC)CC)ccc1N1CCOCC1	x	x	x	i	x	x	x	x	x
CC1(C)Cc2ccccc2-c2nc(-c3ccccc3)oc(=O)c21	i	-14.1	10*	i	i	101.5*	0.442	99.0%*	130.0%*
Cc1cccc(C)c1NC(=S)NCCSc1ccc(Cl)cc1	i	-15.2	6*	i	i	89.5*	0.431	110.0%*	95.5%*	KCNQ1 APC inh=i
Cc1ccc(SCc2nc3ncccn3c2Br)cc1	i	-5.8	i	i	i	x	x	x	x
Cc1ccc(C)c(NC(=O)CSc2nnc(C3CCCCC3)o2)c1	i	-5.6	i	i	i	x	x	x	x
Cc1ccc(NC(=O)CSc2nc3ccccc3c(=O)n2CCCN2CCCCC2)cc1Cl	i	-21.8	7*	i	i	85.0*	0.361*	85.3%*	84.0%*
Cc1nonc1CC(=O)NC1CCCc2c1cnn2-c1ccc(F)cc1F (centres undefined)	i	-6.3	i	i	i	x	x	x	x
O=C(Nc1nccs1)c1cn(-c2ccccc2)nc1-c1ccccc1	i	-3.3	i	i	i	x	x	x	x
CCc1c(C)nc(N2CCN(c3cccc(OC)c3)CC2)[nH]c1=O	i	-2.1	i	i	i	x	x	x	x
COc1cccc(C(=O)NCc2ccc(N3CCN(C(=O)OC(C)(C)C)CC3)cc2)c1	i	-13.5	i	i	i	x	x	x	x
CC(=O)c1ccc(NC(=O)Nc2cccc(Cl)c2)cc1	i	-17.2	8*	i	i	88.0*	0.466	60.7%*	i	KCNQ1 APC inh=i
COc1ccc(CN=Cc2[nH]c3ccc(Br)c(Cl)c3c2O)cc1	i	-16.8	7*	i	i	115.5*	0.372*	111.3%*	92.5%*
COc1cc(OC)c(NC(=O)C2CC(=O)N(c3ccc4c(c3)OCCO4)C2)cc1Cl (centres undefined)	i	-1.4	i	i	i	x	x	x	x
S=C(NCCN(C1CCCCC1)C1CCCC1)Nc1cccc(Cl)c1	i	-13.4	6*	i	i	80.0*	0.429	92.0%*	i
COc1ccc(C)cc1Nc1n[n+](-c2ccccc2)c(-c2ccc(N(C)C)cc2)s1	i	-34.5	15*	i	-7.18*	+	0.219*	i	i
O=C(Nc1ccc(-c2cccc(F)c2)cc1)C1CCCN(Cc2ccccn2)C1 (centres undefined)	i	-23.2	6*	i	i	44.0*	0.4	85.7%*	64.0%*
CC(=O)Oc1ccc([C@@H]2COc3c(ccc4c3C=CC(C)(C)O4)C2)c(OC(C)=O)c1	i	-10.4	7*	i	i	136.5*	0.42	90.3%*	78.0%*
O=C(CN1CCN(c2ccc(C(F)(F)F)cn2)CC1)Nc1ccc2c(c1)OCO2	i	-3.5	i	i	i	x	x	x	x
SMILES	KCNQ1 act	hERG protect	KCNQ1 block	KCNK3 block	KCNK9 inh	KCNQ1 inh valid	CHO KCNQ1 ctr	KCNQ2 spec	KCNQ1-KCNE1 inh	others
COc1ccccc1NC(C#N)c1ccccc1OCc1ccccc1 (centres undefined)	i	-16.8	7*	i	i	99.5*	0.384	96.3%*	135.0%*	KCNQ1 APC inh=i
O=C(NCc1ccccc1)c1cc[n+](CC(=O)c2cccs2)cc1	i	-7.7	i	i	i	x	x	x	x
CC(C)(C)c1ccc(-c2nnc(SCC(=O)Nc3sc4c(c3C#N)CCCC4)o2)cc1	i	-4.6	i	i	i	x	x	x	x
Cc1cc(NC(=S)Nc2cccnc2)ccc1Br	i	-24.3	10*	i	i	67.0*	0.493	i	i
Cc1ccc(SCCNC(=S)Nc2cc(C)cc(C)c2)cc1	i	-19.8	9*	i	i	69.0*	0.5	71.3%*	77.0%*
CCc1ccc(S(=O)(=O)/N=C2\C=C(NS(=O)(=O)c3ccccc3)C(=O)c3ccccc32)cc1	i	-11.3	12*	i	i	97.0*	0.453	78.7%*	94.0%*	KCNQ1 APC inh=+
CCN(C(=O)CSc1nnc(-c2ccccc2OC)n1N)c1c(N)n(Cc2ccccc2)c(=O)[nH]c1=O	x	x	x	i	x	x	x	x	x
Nc1ccc(C(=O)N2CCN(S(=O)(=O)/C=C/c3ccccc3)CC2)cc1[N+](=O)[O-]	i	-10.0	i	i	i	x	x	x	x
